Reference: article PMC7679043 (Molecular imaging and biology, 2020)
Entries after “also recorded” stand apart in the source; their conditions may differ. Read-outs that look alike come from different tables or passages of the source.

What was measured:
S1PR1 [1] = target: S1PR1 (Rattus norvegicus, UniProt P48303); assay type: in vivo; settings: for Average uptake: 10–60 min post injection; for 2TCM VT: image-derived input function
Method in brief: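 EAE and sham rats (n=3–4 per group per tracer) were held under 1.5–2% isoflurane/oxygen, centered on T13. After CT, each received a 15–22 MBq i.v. bolus, followed by 60-min dynamic list-mode PET. Lumbar spinal cord and bilateral carotid ROIs on co-registered PET/CT gave %ID/g TACs. Mean 10–60 min uptake and 2TCM VT (carotid image-derived input) were compared by two-tailed t-test (P<0.05).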

[2] = HPLC radiometabolite analysis of rat plasma and brain; assay type: in vivo; settings: for level of the lipophilic radiometabolite / level of the polar radiometabolite / percentage of the parent compound: rat plasma
Method in brief: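 Adult male Sprague Dawley rats were given ~37 MBq tracer i.v. At set times post-injection they were killed by terminal exsanguination under surgical-plane anesthesia. Heparinized left-ventricle blood was spun to plasma, solvent-deproteinated and re-centrifuged. Whole brain was homogenized in cold PBS, then solvent-extracted, deproteinated and centrifuged. Supernatants ran on C18 HPLC with acetonitrile/0.1 M ammonium formate pH 4.5 (70/30) at 0.76 mL/min. Radioactive peaks were expressed as percentages.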

S1PR1 [3] = settings: read-out: IC50, nM S1PR1; binding affinity reported previously; cited from earlier work
S1PR2-5 = settings: read-out: IC50, nM S1PR2-5; binding affinity reported previously; cited from earlier work
[4] = rat brain homogenate, 5 min p.i.
[5] = rat brain homogenate, 15 min p.i.
[6] = rat brain homogenate, 40 min p.i.
[7] = rat brain homogenate, 60 min p.i.

S1PR1 (Rattus norvegicus, UniProt P48303), sequence (P48303 whole entry): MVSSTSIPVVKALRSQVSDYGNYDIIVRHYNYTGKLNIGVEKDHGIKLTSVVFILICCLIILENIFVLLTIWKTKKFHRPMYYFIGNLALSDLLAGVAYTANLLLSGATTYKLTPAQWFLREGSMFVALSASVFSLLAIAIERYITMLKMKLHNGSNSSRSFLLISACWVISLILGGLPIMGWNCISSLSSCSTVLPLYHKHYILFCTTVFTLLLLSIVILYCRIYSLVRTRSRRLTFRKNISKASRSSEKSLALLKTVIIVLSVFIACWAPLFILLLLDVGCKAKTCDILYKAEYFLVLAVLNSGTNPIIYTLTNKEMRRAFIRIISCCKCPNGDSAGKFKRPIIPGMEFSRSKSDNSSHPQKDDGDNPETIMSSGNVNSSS

OCCOCc1ccc(-c2noc(-c3ccc(OCC[18F])c(C(F)(F)F)c3)n2)cc1 [TZ4877]
Average uptake (S1PR1 [1]; EAE rat lumbar spinal cord): 1.42 ± 0.14 %ID/g | 2TCM VT (S1PR1 [1]; EAE rat lumbar spinal cord): 2.18 ± 0.20 mL/cc | 2TCM VT Increase, % (S1PR1 [1]; EAE vs sham): 21.11% | Average uptake Increase, % (S1PR1 [1]; EAE vs sham rat lumbar spinal cord, listed as 18F-TZ4877): 29.09% | bone uptake/defluorination (S1PR1 [1]; PET images without CT co-registration, rat): no obvious bone uptake/defluorination | initial tracer uptake at 20 min (S1PR1 [1]; rat spinal cord, 20 min): ~ 1.5 %ID/g | tracer uptake / retention at 60 min (S1PR1 [1]; rat spinal cord, 60 min): > 1.0 %ID/g | Average uptake (S1PR1 [1]; sham rat lumbar spinal cord, listed as 18F-TZ4877): 1.10 ± 0.06 %ID/g | 2TCM VT (S1PR1 [1]; sham rat lumbar spinal cord): 1.80 ± 0.20 mL/cc | hydrophilic radiometabolite [2, 4]: 6% | parent tracer percentage [2, 4]: 78% | hydrophilic radiometabolite [2, 5]: 2% | parent tracer percentage [2, 5]: 89% | hydrophilic radiometabolite [2, 6]: 10% | parent tracer percentage [2, 6]: 65% | hydrophilic radiometabolite [2, 7]: 14% | parent tracer percentage [2, 7]: 68% | lipophilic radiometabolite in brain ([2]; rat brain homogenate, listed as 18F-TZ4877): No lipophilic radioactive peak was detected; also recorded: not detected | level of the lipophilic radiometabolite ([2]; 5 min p.i.): 14% | level of the polar radiometabolite ([2]; 5 min p.i.): 7% | percentage of the parent compound ([2]; 5 min p.i.): 75% | level of the lipophilic radiometabolite ([2]; 15 min p.i.): 21% | level of the polar radiometabolite ([2]; 15 min p.i.): 6% | percentage of the parent compound ([2]; 15 min p.i.): 68% | level of the lipophilic radiometabolite ([2]; 40 min p.i.): 26% | level of the polar radiometabolite ([2]; 40 min p.i.): 5% | percentage of the parent compound ([2]; 40 min p.i.): 66% | level of the lipophilic radiometabolite ([2]; 60 min p.i.): 41% | level of the polar radiometabolite ([2]; 60 min p.i.): 5% | percentage of the parent compound ([2]; 60 min p.i.): 51%

OCCOCc1ccc(-c2noc(-c3ccc(OCCF)c(C(F)(F)F)c3)n2)cc1 [TZ4877]
IC50 (S1PR1 [3]): 14.01 ± 0.04 nM | IC50 (S1PR2-5): > 1000 nM
